Assay outcomes as filed in PubChem BioAssay.
Mdm2 ligase inh: MDM2-luciferase reporter signal enhancers, primary screen, MDM2 E3 ligase inhibitor project, cell-based, luminescence, 1536-well. AID 1230, 2008. cell-based MDM2 ubiquitination luciferase reporter, 2 h; 0 = plate control, 100 = twice control, blank-subtracted. 210,000 tested, 0.11% active. signal enhancement, % at 5 µM. E3 ubiquitin-protein ligase Mdm2 (Homo sapiens), Q00987;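 active means signal enhancement of 30% or more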;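 further: luminescence tracks abundance of the self-degrading MDM2-luciferase fusion protein; higher signal means inhibition of MDM2 E3 ligase activity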
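Assay system: mammalian cells stably expressing self-ubiquitinating, self-degrading MDM2 E3–luciferase fusion. Quantity: 2000 cells in each well. Medium: DMEM culture medium. Compound dosing: single-point 5 µM. Timing: cell settling 4 h, compound treatment 2 h, both 37 °C. Technique: luciferase luminescence. Read-out basis: percent signal gain over controls, blank-subtracted. Benchmarks: plate controls and plate blanks.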
AHR activator: AHR activators, primary screen, cell-based, luminescence, luciferase reporter, human; AHR-responsive luciferase reporter cells; activation, % at 5 µM; 320,000 tested, 2.5% active; AID 2796, 2010; in the data active means activation above about 47%;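 further: 0% = vehicle wells and 100% = reference agonist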
NF-kB neuron act: activators of NF-kB expression in neurons, primary screen, cell-based, HTS; human neuronal cells, NF-kB reporter expression; stronger effect = higher value; fold change at 12.5 µM; 190,000 tested, 1.6% active; in the data active means fold change above about 3.3
APP 5'UTR act: activators of APP 5'UTR luciferase reporter, primary screen, SH-SY5Y cells. SH-SY5Y APP 5'UTR luciferase reporter, luminescence; zero percent = DMSO vehicle wells. activation, % at 2 µM. 190,000 tested, 1% active. AID 1276, 2008;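 active means activation above a set limit, based on mean plus 3 SD of controls, cut at about 140% in these data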
STAT1 activator: STAT1 signaling activators, primary screen, cell-based, HTS, luciferase reporter. NIH 3T3 STAT1-luciferase reporter, IFN-gamma, luminescence; 100% = IFN-gamma alone, no compound. activation (% of control), % at 5.5 µM. 200,000 tested, 2.6% active;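 active means activation above the screen-wide mean activation plus 3 SD, cut at about 130% in these data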;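 further: raw ratio to IFN-gamma control signal so 100% means no change and 0% no light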
PERK inh: block of dimerizer-induced PERK translation repression, primary screen, PERK inhibitor project, CHO PERK-DD cells, SEAP luminescence, HTS | Eukaryotic translation initiation factor 2-alpha kinase 3 (Homo sapiens), Q9NZJ5 | CHO PERK-DD fusion, SEAP luminescence translation reporter | inhibition, % at 5.6 µM | 220,000 tested, 0.17% active | AID 1416, 2008;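 active means inhibition above the mean inhibition of all tested compounds plus 3 SD, set separately per screening campaign, cut at about 2.9% in these data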;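 further: PERK kinase domain activated by AP20187 dimerizer at 100 nM; 0% = DMSO with dimerizer and 100% = rapamycin at 8.4 µM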
AHR act cf: AHR activators, confirmation, cell-based, luminescence, luciferase reporter, human. shares compounds with AHR activator. human cells, AHR-responsive luciferase reporter. activation, % at 9 µM. 2,300 tested, 87% active. AID 2845, 2010; in the data active means activation above about 49%;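 further: HepG2 hepatoma cells carrying a DRE-driven firefly luciferase reporter; 0% = vehicle wells and 100% = reference agonist wells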
PXR act counter: human PXR activators, counter-screen for AHR activator project, cell-based, luciferase luminescence | shares compounds with AHR activator | cell-based PXR reporter | activation, % at 11.6 µM | 2,300 tested, 88% active | AID 434939, 2010; in the data active means activation above about 11%;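 further: human hepatoma DPX-2 cells expressing full-length human PXR; 0% = DMSO and 100% = reference agonist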
Target sequence (O75469 whole entry, looked up): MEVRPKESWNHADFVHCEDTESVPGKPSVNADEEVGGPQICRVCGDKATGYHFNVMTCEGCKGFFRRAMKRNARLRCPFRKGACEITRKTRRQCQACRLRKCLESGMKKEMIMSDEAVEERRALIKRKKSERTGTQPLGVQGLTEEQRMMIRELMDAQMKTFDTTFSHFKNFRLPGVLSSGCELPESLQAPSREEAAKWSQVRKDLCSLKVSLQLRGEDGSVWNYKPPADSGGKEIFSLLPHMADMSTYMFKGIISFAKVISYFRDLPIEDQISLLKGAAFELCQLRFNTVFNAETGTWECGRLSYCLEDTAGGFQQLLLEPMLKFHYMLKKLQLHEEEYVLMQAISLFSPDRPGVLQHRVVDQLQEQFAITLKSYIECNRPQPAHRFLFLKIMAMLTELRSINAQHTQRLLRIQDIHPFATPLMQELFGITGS
An asterisk follows results filed as active; x = no result shown. Sampled rows, rich in hits. Any-hit rate of the full collection: about 4.5%.

SMILES | Mdm2 ligase inh | AHR activator | NF-kB neuron act | APP 5'UTR act | STAT1 activator | PERK inh | AHR act cf | PXR act counter
Cc1cccc(Nc2nc(N)nc(CSc3nccc(C)n3)n2)c1 | -6.3 | 103.4* | 1.16 | 18.9 | 98.9 | 0.4 | 102.8* | 119.1*
COc1cccc(N=c2oc3ccccc3cc2-c2nc3ccccc3[nH]2)c1 | -15.9 | 92.2* | 3.51* | 132.2 | 146.6* | -1.8 | 131.5* | 23.1*
Brc1c(-c2ccc3c(c2)OCO3)nc2ncccn12 | -17.3 | 101.2* | 1.53 | 23.4 | 125.4 | 1.7 | 115.8* | 22.2*
CN1CCN(C2=Nc3c(Cl)cc(Cl)c4cccc2c34)CC1 | -15.2 | 82.3* | 0.96 | -24.1 | 106.2 | -0.5 | 90.9* | 27.2*
Nc1nnc(-c2ccc(Cl)c(Cl)c2)s1 | -11.5 | -3.2 | 1.52 | 1.2 | 118.8 | -0.2 | x | x
Cc1csc(NC(=O)c2oc3ccccc3c2C)n1 | x | 82.9* | x | x | x | x | 136.4* | 26.6*
O=C(CSc1nc2ccccc2s1)NCc1ccc2c(c1)OCO2 | -11.2 | 79.6* | 1.15 | -3.3 | 104.1 | 0.7 | 105.6* | 41.6*
COc1cccc(C(=O)Nc2ccc3c(c2)OCO3)c1OC | x | 103.4* | x | x | x | x | 53.6* | 69.7*
[O-]/[N+](=C/c1cccnc1)c1ccc(Br)cc1 | -9.5 | 93.2* | 2.08 | 93.3 | 112.8 | 0.3 | 117.3* | 18.1*
Cc1cc(=O)[nH]c(S/C=C/c2ccccc2)n1 | -17.2 | 117.8* | 4.14* | 10.0 | 94.4 | 1.0 | 101.8* | 25.5*
O=c1nc(Nc2ccc(Br)cc2)sc2ccc([N+](=O)[O-])cc12 | x | 95.6* | x | x | x | 0.7 | 101.7* | x
Cc1cc(C)cc(NC(=S)Nc2ccccn2)c1 | 1.3 | 90.9* | 1.1 | 11.8 | 96.2 | 0.6 | 111.6* | 26.7*
Cc1ccc(-c2nc3cccnc3s2)cc1NS(C)(=O)=O | -4.8 | 142.1* | 1.11 | 60.7 | 139.4* | 0.8 | 120.8* | 37.0*
O=C(O)c1cc(S(=O)(=O)Nc2ccc3c(c2)OCCO3)c(Cl)cc1Cl | -28.1 | 82.9* | 0.35 | 13.4 | 108.4 | 0.8 | 14.8 | 13.7*
O=C(/C=C/c1ccccc1)c1c[nH]c2ccccc12 | -26.4 | 83.8* | x | x | x | 1.6 | 92.6* | 31.5*
NC(=O)Cc1ccc(Nc2nnc(-c3ccc(O)cc3)c3ccccc23)cc1 | -9.6 | 6.3 | 1.06 | 29.4 | 101.1 | 1.0 | x | x
Cn1cc(-c2nc3ccccc3[nH]2)c2ccccc21 | -15.8 | 138.4* | 1.98 | 47.9 | 109.9 | -0.4 | 121.6* | 64.0*
CC1(c2nnc(-c3ccncc3)o2)CC(c2ccc(F)cc2)=NO1 (stereo unspecified) | 10.6 | 0.0 | x | x | x | x | x | x
O=C(Nc1ccc(Br)cc1)c1cnc[nH]1 | x | 108.8* | x | x | x | x | 67.7* | 18.5*
O=C(Nc1ccc(Br)cc1)N1CCc2ccccc2C1 | x | 98.3* | x | x | x | x | 155.7* | 55.2*
CC(C#N)N1CCN(S(=O)(=O)c2ccc3c(c2)CCC3)CC1 (stereo unspecified) | x | -0.1 | x | x | x | x | x | x
CN(C)S(=O)(=O)c1ccc(NC(=O)/C=C/c2ccccc2Cl)cc1 | -13.8 | -6.7 | 0.96 | -10.6 | 117.3 | 0.0 | x | x
Cc1ccc(/C=C/C(=O)c2ccccc(=O)c2O)c(C)c1 | 0.2 | 93.5* | 1.42 | -12.4 | 101.9 | -0.4 | 12.2 | 16.8*
COc1ccc(-c2cc(C(=O)NC(C)c3ccccn3)c3ccccc3n2)cc1OC (stereo unspecified) | x | 7.1 | x | x | x | x | x | x
O=C(Nc1nc2c(F)cccc2s1)c1ccco1 | x | 120.9* | x | x | x | x | 71.7* | 49.5*
SMILES | Mdm2 ligase inh | AHR activator | NF-kB neuron act | APP 5'UTR act | STAT1 activator | PERK inh | AHR act cf | PXR act counter
COc1ccccc1Cc1nc(-c2ccc(Br)o2)no1 | -8.0 | 118.9* | 1.58 | 11.8 | 106.0 | -0.1 | 112.8* | 42.9*
CCCC(=O)c1ccc(N2CCCCCC2)c(F)c1 | -9.9 | -8.8 | 2.09 | 8.3 | 114.1 | -0.1 | x | x
Cc1cc(C(=O)NCC(=O)Nc2c(C)cccc2C)c(C)o1 | x | -1.7 | x | x | x | x | x | x
CCOC(=O)c1cnc(-c2ccccc2)nc1N(C)C | -8.6 | 32.9 | 1.86 | 92.2 | 116.5 | -0.7 | x | x
CC(=O)/C(N=Nc1ccc2c(c1)OCO2)=C(\C)O | -4.3 | 112.3* | 1.15 | 37.1 | 138.1* | 0.7 | 94.7* | 9.0
CCCCC(=O)Nc1nc(C)c(-c2csc(Nc3cc(OC)ccc3OC)n2)s1 | -7.3 | 85.5* | 0.81 | -2.2 | 112.4 | -1.2 | 81.6* | 57.6*
Cc1ccc(C)n1-c1ccc(-c2ccn[nH]2)cc1 | -21.1 | 6.0 | 1.74 | 23.5 | 110.1 | -0.2 | x | x
O=C(Nc1cc(Cl)ccc1-n1cncn1)c1cn2ccccc2n1 | x | 26.5 | x | x | x | x | x | x
Cc1ccccc1-c1cc(-c2ccccc2O)n[nH]1 | -24.3 | 111.8* | 7.65* | 157.6* | 99.4 | 1.2 | 95.5* | 9.8
CC12COC3(C(=O)Nc4ccccc4)CC1CCC32C (stereo unspecified) | -3.4 | 2.2 | 0.98 | -0.5 | 104.1 | 0.5 | x | x
CC(=O)c1cc(F)ccc1OCC(=O)Nc1ccc2c(c1)OCO2 | x | 93.5* | x | x | x | x | 105.1* | 28.7*
O=c1[nH]c(/C=C/c2ccccc2Cl)nc2ccccc12 | x | 9.2 | x | x | x | x | x | x
Cc1cc(=O)oc2c(C)c(OCC(=O)NCCCN3CCOCC3)ccc12 | x | 2.3 | x | x | x | x | x | x
Cc1nc(SCc2nc3ccccc3[nH]2)c2oc3ccc(Br)cc3c2n1 | x | 38.2 | x | x | x | x | x | x
O=c1[nH]c(=O)n(C2C[C@H](O)[C@@H](CO)O2)cc1C(F)(F)F (stereo partly specified) | x | -2.4 | x | x | x | x | x | x
NC(=S)N/N=C/c1ccc(-c2cc(Cl)c(Cl)cc2Cl)o1 | -0.6 | 107.7* | 1.35 | 25.3 | 105.4 | 0.1 | 102.1* | 21.8*
O=C(Nc1ccc(Cl)cc1F)c1ccc2c(c1)C(=O)N(Cc1ccncc1)C2=O | x | 98.9* | x | x | x | x | 93.8* | 10.8*
c1ccc2c(c1)[nH]c1c(N3CCN(C4CCCCC4)CC3)ncnc12 | -17.6 | 80.2* | 0.6 | 4.9 | 86.1 | -1.0 | 68.2* | 14.3*
COc1cccc(-c2c(-c3cc(OC)cc(OC)c3)n(C)c3ccc(-c4ccc5cc[nH]c5c4)cc23)c1 | x | 21.1 | x | x | x | x | x | x
Fc1ccc(-n2nnc(-c3ccccc3Br)n2)cc1 | x | -3.0 | x | x | x | x | x | x
Cc1nn(CC2CC2)c(=O)n1-c1ccccc1F | -14.8 | 0.6 | 1.17 | 7.3 | 96.2 | 0.9 | x | x
O=C(Nc1ccc(NC(=O)c2ccccc2Cl)nc1)c1ccco1 | x | -7.0 | x | x | x | x | x | x
